# According to ChEMBL document CHEMBL2346629, “Discovery and characterization of novel allosteric FAK inhibitors” (Eur J Med Chem, 2013):
# Key:
# [1] = biological target: Mitogen-activated protein kinase kinase kinase 14 (Homo sapiens) (UniProt Q99558); assay: Inhibition of NIK (unknown origin) using [gamma-33P]ATP assessed as residual activity at 3 uM
# [2] = biological target: Serine/threonine-protein kinase Nek6 (Homo sapiens) (UniProt Q9HC98); assay: Inhibition of NEK6 (unknown origin) using [gamma-33P]ATP assessed as residual activity at 3 uM
# [3] = biological target: Tyrosine-protein kinase HCK (Homo sapiens) (UniProt P08631); assay: Inhibition of HCK (unknown origin) using [gamma-33P]ATP assessed as residual activity at 3 uM
# Chain of Tyrosine-protein kinase HCK (Homo sapiens) (P08631 2-526 limits assumed): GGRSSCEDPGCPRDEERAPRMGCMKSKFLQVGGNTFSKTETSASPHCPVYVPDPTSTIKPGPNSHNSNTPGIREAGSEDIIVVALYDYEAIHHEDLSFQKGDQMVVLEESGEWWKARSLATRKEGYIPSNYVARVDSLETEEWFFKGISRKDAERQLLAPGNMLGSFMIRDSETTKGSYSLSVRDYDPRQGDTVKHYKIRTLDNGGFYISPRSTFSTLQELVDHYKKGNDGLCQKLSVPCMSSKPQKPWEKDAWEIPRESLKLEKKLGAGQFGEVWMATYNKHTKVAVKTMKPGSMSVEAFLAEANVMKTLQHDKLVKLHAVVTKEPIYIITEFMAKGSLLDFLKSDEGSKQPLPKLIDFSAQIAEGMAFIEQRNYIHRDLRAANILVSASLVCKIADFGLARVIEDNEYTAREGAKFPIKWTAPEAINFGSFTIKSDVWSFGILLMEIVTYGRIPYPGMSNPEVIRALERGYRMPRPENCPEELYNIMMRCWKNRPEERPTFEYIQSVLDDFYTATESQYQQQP
# Summary of the method: (§1)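 Radiometric kinase profiling service covering 288 kinases (261 wild-type, 27 mutant). Inhibition was read as incorporation from [γ-³³P]ATP.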
# [4] = tested on: Mast/stem cell growth factor receptor Kit (Homo sapiens), P10721 [D816H]; assay: Inhibition of c-Kit D816H mutant (unknown origin) using [gamma-33P]ATP assessed as residual activity at 3 uM
# Chain of Mast/stem cell growth factor receptor Kit (Homo sapiens), P10721 [D816H] (P10721 whole entry D816H): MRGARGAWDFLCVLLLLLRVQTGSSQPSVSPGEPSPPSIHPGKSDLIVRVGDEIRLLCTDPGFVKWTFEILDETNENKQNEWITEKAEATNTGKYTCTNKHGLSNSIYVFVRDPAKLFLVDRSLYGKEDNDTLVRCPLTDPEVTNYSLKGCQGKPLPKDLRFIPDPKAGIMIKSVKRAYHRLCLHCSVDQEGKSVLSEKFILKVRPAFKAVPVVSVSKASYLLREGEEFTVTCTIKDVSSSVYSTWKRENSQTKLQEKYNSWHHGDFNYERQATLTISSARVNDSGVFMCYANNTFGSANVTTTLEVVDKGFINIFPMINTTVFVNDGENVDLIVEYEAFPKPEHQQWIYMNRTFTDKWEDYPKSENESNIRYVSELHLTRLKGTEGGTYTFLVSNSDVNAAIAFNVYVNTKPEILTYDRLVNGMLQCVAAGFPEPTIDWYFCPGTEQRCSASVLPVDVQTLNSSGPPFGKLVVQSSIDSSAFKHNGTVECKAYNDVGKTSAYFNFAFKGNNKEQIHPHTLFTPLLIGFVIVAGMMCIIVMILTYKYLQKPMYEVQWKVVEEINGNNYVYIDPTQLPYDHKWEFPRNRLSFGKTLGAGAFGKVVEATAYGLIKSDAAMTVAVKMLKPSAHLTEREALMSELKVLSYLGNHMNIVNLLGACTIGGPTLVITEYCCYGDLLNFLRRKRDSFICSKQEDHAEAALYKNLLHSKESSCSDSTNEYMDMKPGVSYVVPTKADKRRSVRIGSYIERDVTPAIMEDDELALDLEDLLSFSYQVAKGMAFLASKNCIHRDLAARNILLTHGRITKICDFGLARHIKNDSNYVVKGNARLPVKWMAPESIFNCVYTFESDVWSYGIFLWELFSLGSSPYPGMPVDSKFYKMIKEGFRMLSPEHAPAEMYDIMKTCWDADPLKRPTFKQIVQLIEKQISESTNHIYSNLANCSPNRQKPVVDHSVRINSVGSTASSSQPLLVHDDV
# [5] = biological target: Activin receptor type-1B (Homo sapiens) (UniProt P36896); assay: Inhibition of ALK4 (unknown origin) using [gamma-33P]ATP assessed as residual activity at 3 uM
# Summary of the method: (§2)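 Radiometric profiling across 288 kinases (261 wild-type, 27 mutant), run as an outsourced service. Inhibition read out as [gamma-33P]ATP incorporation into substrate.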
# [6] = biological target: CDK6/cyclin D3 (Homo sapiens) (UniProt P30281+Q00534); assay: Inhibition of CDK6/cyclin D3 (unknown origin) using [gamma-33P]ATP assessed as residual activity at 3 uM; type: protein-complex assay; summary of the method: as §2
# [7] = biological target: Dual specificity tyrosine-phosphorylation-regulated kinase 4 (Homo sapiens) (UniProt Q9NR20); assay: Inhibition of DYRK4 (unknown origin) using [gamma-33P]ATP assessed as residual activity at 3 uM
# Summary of the method: (§3)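 Reaction Biology HotSpot radiometric profiling panel of 288 kinases (261 wild-type, 27 mutant). Kinase activity was read out by incorporation of [γ-33P]ATP.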
# [8] = biological target: Serine/threonine-protein kinase PAK 1 (Homo sapiens) (UniProt Q13153); assay: Inhibition of PAK1 (unknown origin) using [gamma-33P]ATP assessed as residual activity at 3 uM
# [9] = biological target: Protein kinase C iota type (Homo sapiens) (UniProt P41743); assay: Inhibition of PKCiota (unknown origin) using [gamma-33P]ATP assessed as residual activity at 3 uM
# Chain of Protein kinase C iota type (Homo sapiens) (P41743 whole entry): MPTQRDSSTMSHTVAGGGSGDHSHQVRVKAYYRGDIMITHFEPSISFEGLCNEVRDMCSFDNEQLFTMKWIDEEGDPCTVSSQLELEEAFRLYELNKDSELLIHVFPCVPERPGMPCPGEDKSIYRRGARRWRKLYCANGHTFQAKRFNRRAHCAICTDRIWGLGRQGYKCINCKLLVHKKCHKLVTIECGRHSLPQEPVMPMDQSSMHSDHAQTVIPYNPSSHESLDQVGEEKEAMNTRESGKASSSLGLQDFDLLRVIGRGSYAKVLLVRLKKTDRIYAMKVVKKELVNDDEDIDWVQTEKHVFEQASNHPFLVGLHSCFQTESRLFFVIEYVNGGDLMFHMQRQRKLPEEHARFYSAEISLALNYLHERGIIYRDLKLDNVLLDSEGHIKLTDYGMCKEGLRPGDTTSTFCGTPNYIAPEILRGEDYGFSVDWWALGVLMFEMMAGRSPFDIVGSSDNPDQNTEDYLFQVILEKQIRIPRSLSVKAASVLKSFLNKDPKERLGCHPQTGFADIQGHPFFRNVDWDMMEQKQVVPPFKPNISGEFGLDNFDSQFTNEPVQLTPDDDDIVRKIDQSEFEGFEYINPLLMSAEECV
# [10] = biological target: Serine/threonine-protein kinase BRSK1 (Homo sapiens) (UniProt Q8TDC3); assay: Inhibition of BRSK1 (unknown origin) using [gamma-33P]ATP assessed as residual activity at 3 uM; summary of the method: as §2
# [11] = biological target: Casein kinase I isoform gamma-2 (Homo sapiens) (UniProt P78368); assay: Inhibition of CK1g2 (unknown origin) using [gamma-33P]ATP assessed as residual activity at 3 uM; summary of the method: as §3
# Chain of Casein kinase I isoform gamma-2 (Homo sapiens) (P78368 whole entry, looked up, canonical isoform): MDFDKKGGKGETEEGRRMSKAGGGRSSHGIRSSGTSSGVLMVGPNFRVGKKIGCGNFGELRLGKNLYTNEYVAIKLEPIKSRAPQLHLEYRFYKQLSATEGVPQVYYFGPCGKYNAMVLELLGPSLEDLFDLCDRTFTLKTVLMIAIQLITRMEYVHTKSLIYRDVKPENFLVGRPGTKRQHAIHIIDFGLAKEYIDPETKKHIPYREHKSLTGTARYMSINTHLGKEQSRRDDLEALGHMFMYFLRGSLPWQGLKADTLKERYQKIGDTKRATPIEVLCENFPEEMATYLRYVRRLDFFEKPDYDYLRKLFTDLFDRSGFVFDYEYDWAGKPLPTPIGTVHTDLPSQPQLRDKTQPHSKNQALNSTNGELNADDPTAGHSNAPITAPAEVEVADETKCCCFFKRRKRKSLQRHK
# [12] = biological target: Tyrosine-protein kinase Fes/Fps (Homo sapiens) (UniProt P07332); assay: Inhibition of Fes (unknown origin) using [gamma-33P]ATP assessed as residual activity at 3 uM; summary of the method: as §1
# [13] = biological target: Protein kinase C theta type (Homo sapiens) (UniProt Q04759); assay: Inhibition of PKCtheta (unknown origin) using [gamma-33P]ATP assessed as residual activity at 3 uM
# Chain of Protein kinase C theta type (Homo sapiens) (Q04759 whole entry, looked up): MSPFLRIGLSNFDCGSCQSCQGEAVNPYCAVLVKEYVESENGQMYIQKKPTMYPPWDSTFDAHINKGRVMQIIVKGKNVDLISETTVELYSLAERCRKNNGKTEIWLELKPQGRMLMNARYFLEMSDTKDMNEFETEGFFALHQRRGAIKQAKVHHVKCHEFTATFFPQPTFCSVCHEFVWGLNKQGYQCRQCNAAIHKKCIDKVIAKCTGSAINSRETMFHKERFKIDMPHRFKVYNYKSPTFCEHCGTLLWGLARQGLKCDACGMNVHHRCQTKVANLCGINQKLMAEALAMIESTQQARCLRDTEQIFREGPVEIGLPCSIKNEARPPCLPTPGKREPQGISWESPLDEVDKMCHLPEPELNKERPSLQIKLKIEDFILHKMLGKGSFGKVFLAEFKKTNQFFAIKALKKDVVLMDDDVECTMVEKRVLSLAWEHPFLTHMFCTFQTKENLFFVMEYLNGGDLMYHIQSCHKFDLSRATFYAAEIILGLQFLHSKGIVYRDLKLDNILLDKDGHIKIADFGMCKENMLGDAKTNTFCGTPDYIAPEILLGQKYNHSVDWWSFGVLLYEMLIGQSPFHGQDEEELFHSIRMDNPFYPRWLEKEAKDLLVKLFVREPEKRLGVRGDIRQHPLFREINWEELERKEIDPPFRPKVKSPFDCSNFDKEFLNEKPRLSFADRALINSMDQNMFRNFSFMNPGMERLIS
# [14] = biological target: High affinity nerve growth factor receptor (Homo sapiens) (UniProt P04629); assay: Inhibition of TRKA (unknown origin) using [gamma-33P]ATP assessed as residual activity at 3 uM
# [15] = biological target: Insulin receptor (Homo sapiens) (UniProt P06213); assay: Inhibition of IR (unknown origin) using [gamma-33P]ATP assessed as residual activity at 3 uM; summary of the method: as §1
# [16] = biological target: Tyrosine-protein kinase FRK (Homo sapiens) (UniProt P42685); assay: Inhibition of FRK (unknown origin) using [gamma-33P]ATP assessed as residual activity at 3 uM; summary of the method: as §1
# [17] = biological target: Macrophage colony-stimulating factor 1 receptor (Homo sapiens) (UniProt P07333); assay: Inhibition of FMS (unknown origin) using [gamma-33P]ATP assessed as residual activity at 3 uM; summary of the method: as §1
# [18] = biological target: Mitogen-activated protein kinase kinase kinase 20 (Homo sapiens) (UniProt Q9NYL2); assay: Inhibition of ZAK (unknown origin) using [gamma-33P]ATP assessed as residual activity at 3 uM
# Chain of Mitogen-activated protein kinase kinase kinase 20 (Homo sapiens) (Q9NYL2 2-800 limits assumed): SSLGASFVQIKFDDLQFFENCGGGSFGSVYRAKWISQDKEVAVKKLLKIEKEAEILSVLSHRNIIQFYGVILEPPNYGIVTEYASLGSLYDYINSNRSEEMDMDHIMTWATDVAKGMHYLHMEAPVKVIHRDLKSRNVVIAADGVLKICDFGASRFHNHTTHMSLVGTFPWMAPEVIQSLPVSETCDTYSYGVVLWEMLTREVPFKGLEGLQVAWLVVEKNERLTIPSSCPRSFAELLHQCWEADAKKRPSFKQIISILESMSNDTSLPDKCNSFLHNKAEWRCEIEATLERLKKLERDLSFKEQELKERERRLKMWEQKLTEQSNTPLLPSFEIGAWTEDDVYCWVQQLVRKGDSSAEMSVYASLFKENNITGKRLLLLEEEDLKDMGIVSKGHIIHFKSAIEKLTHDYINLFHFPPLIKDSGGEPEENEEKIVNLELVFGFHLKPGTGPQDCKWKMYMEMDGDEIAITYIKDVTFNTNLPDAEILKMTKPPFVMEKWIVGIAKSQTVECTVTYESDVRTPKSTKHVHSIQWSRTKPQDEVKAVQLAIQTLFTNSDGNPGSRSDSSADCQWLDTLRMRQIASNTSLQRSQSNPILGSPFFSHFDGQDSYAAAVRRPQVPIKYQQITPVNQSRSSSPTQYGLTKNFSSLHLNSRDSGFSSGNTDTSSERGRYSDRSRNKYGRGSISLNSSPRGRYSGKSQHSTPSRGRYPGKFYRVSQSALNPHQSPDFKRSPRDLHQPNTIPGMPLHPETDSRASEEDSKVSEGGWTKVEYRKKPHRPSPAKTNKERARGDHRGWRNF
# [19] = biological target: Megakaryocyte-associated tyrosine-protein kinase (Homo sapiens) (UniProt P42679); assay: Inhibition of CTK (unknown origin) using [gamma-33P]ATP assessed as residual activity at 3 uM; summary of the method: as §3
# [20] = biological target: Serine/threonine-protein kinase Sgk2 (Homo sapiens) (UniProt Q9HBY8); assay: Inhibition of SGK2 (unknown origin) using [gamma-33P]ATP assessed as residual activity at 3 uM
# [21] = biological target: Interleukin-1 receptor-associated kinase 1 (Homo sapiens) (UniProt P51617); assay: Inhibition of IRAK1 (unknown origin) using [gamma-33P]ATP assessed as residual activity at 3 uM; summary of the method: as §1
# [22] = tested on: Serine/threonine-protein kinase Chk2 (Homo sapiens), O96017 [I157T]; assay: Inhibition of CHK2 I157T mutant (unknown origin) using [gamma-33P]ATP assessed as residual activity at 3 uM
# Chain of Serine/threonine-protein kinase Chk2 (Homo sapiens), O96017 [I157T] (O96017 whole entry I157T): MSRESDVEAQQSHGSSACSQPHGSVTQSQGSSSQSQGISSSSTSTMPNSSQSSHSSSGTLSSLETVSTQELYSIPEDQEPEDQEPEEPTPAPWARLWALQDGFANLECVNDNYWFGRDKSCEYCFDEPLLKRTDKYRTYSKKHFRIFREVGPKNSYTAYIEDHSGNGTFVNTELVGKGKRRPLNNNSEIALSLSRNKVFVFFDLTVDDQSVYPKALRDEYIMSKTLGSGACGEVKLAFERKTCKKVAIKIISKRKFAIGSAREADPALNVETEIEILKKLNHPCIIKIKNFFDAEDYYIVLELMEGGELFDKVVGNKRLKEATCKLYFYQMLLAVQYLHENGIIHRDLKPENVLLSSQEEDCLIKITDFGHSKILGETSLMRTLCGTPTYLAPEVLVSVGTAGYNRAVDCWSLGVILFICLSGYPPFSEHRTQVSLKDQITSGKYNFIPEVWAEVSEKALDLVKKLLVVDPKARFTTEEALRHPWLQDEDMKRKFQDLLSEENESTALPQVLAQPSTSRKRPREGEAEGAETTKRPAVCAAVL
# [23] = biological target: Calcium/calmodulin-dependent protein kinase type IV (Homo sapiens) (UniProt Q16566); assay: Inhibition of CAMK4 (unknown origin) using [gamma-33P]ATP assessed as residual activity at 3 uM; summary of the method: as §2
# [24] = biological target: Cyclin-dependent kinase 7/ cyclin H (Homo sapiens) (UniProt P51946+P50613); assay: Inhibition of CDK7/cyclin H/MNAT1 (unknown origin) using [gamma-33P]ATP assessed as residual activity at 3 uM; type: protein-complex assay; summary of the method: as §2
# [25] = biological target: Serine/threonine-protein kinase Sgk3 (Homo sapiens) (UniProt Q96BR1); assay: Inhibition of SGK3 (unknown origin) using [gamma-33P]ATP assessed as residual activity at 3 uM
# [26] = biological target: Ribosomal protein S6 kinase alpha-2 (Homo sapiens) (UniProt Q15349); assay: Inhibition of RSK3 (unknown origin) using [gamma-33P]ATP assessed as residual activity at 3 uM
# [27] = biological target: Glycogen synthase kinase-3 beta (Homo sapiens) (UniProt P49841); assay: Inhibition of GSK3B (unknown origin) using [gamma-33P]ATP assessed as residual activity at 3 uM; summary of the method: as §1
# [28] = biological target: Death-associated protein kinase 3 (Homo sapiens) (UniProt O43293); assay: Inhibition of ZIPK (unknown origin) using [gamma-33P]ATP assessed as residual activity at 3 uM
# Chain of Death-associated protein kinase 3 (Homo sapiens) (O43293 whole entry, looked up): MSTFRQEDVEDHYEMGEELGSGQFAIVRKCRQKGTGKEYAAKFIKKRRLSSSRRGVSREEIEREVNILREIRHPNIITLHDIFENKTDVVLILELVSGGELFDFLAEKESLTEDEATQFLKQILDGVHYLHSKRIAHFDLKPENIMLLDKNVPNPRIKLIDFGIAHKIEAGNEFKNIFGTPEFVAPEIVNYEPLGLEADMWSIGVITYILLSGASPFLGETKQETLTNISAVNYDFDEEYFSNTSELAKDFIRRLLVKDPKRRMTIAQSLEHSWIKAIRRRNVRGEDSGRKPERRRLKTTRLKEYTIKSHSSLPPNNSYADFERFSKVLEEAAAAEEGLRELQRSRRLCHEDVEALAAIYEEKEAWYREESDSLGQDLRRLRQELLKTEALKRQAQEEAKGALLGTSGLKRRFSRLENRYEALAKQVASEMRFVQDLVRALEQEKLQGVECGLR
# [29] = tested on: Mast/stem cell growth factor receptor Kit (Homo sapiens), P10721 [D816V]; assay: Inhibition of c-Kit D816V mutant (unknown origin) using [gamma-33P]ATP assessed as residual activity at 3 uM
# [30] = biological target: BDNF/NT-3 growth factors receptor (Homo sapiens) (UniProt Q16620); assay: Inhibition of TRKB (unknown origin) using [gamma-33P]ATP assessed as residual activity at 3 uM
# [31] = biological target: Tyrosine-protein kinase Fyn (Homo sapiens, UniProt P06241); assay: Inhibition of FYN (unknown origin) using [gamma-33P]ATP assessed as residual activity at 3 uM
# [32] = biological target: Serine/threonine-protein kinase Nek9 (Homo sapiens) (UniProt Q8TD19); assay: Inhibition of NEK9 (unknown origin) using [gamma-33P]ATP assessed as residual activity at 3 uM
smiles,measurement,setting,value
CCc1ccc(-c2ccc3c(c2)-c2[nH]ncc2S(=O)(=O)N3C)cc1,Activity,[1],89%
same,Activity,[2],94%
same,Activity,[3],74%
same,Activity,[4],52%
same,Activity,[5],94%
same,Activity,[6],102%
same,Activity,[7],103%
same,Activity,[8],80%
same,Activity,[9],95%
same,Activity,[10],93%
same,Activity,[11],101%
same,Activity,[12],78%
same,Activity,[13],98%
same,Activity,[14],88%
same,Activity,[15],94%
same,Activity,[16],80%
same,Activity,[17],96%
same,Activity,[18],96%
same,Activity,[19],96%
same,Activity,[20],91%
same,Activity,[21],102%
same,Activity,[22],61%
same,Activity,[23],95%
same,Activity,[24],97%
same,Activity,[25],93%
same,Activity,[26],97%
same,Activity,[27],103%
same,Activity,[28],97%
same,Activity,[29],36%
same,Activity,[30],101%
same,Activity,[31],39%
same,Activity,[32],78%
